According to ChEMBL document CHEMBL1944512, “Discovery of a novel chemotype of potent human ENaC blockers using a bioisostere approach. Part 1: quaternary amines” (Bioorg Med Chem Lett, 2012):

Legend:
[1] = Inhibition of human ENaC in HBE cells by short-circuit current technique; assay type: cell-based
[2] = Inhibition of guinea pig ENaCbeta1/gamma1 expressed in FRT cells by short-circuit current technique; assay type: cell-based; conditions: Cavia porcellus
How it was run: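 Fischer rat thyroid cells transiently infected with guinea-pig ENaC were used to measure channel blockade, and the value is reported as an IC50.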

Cavia porcellus = test: Blockade of tracheal potential difference in it dosed Dunkin Hartley guinea pig at 1hr; assay type: functional; conditions: Trachea
[3] = Thermodynamic solubility of the compound at pH 1 after 24 hrs of post-equilibriation by shake-flask method; assay type: physicochemical; conditions: buffer, read-out: Therm_solubility
[4] = Thermodynamic solubility of the compound at pH 4 after 24 hrs of post-equilibriation by shake-flask method; assay type: physicochemical; conditions: buffer, read-out: Therm_solubility
[5] = Thermodynamic solubility of the compound at pH 6.8 after 24 hrs of post-equilibriation by shake-flask method; assay type: physicochemical; conditions: buffer, read-out: Therm_solubility
[6] = Thermodynamic solubility of the compound at pH 9 after 24 hrs of post-equilibriation by shake-flask method; assay type: physicochemical; conditions: buffer, read-out: Therm_solubility
Homo sapiens = species: Homo sapiens; test: Ratio of amiloride IC50 to compound IC50 for human ENaC
[7] = Permeability from apical to basal side of human Caco2 cells; assay type: ADME, cell-based; conditions: Caco-2, read-out: permeability
[8] = Permeability from basal to apical side of human Caco2 cells; assay type: ADME, cell-based; conditions: Caco-2, read-out: permeability
HBE = test: Inhibition of human ENaC in HBE cells at 30 uM by short-circuit current technique; assay type: cell-based
[9] = target: T1, Voltage-gated inwardly rectifying potassium channel KCNH2 (Homo sapiens, UniProt Q12809); test: Binding affinity to human ERG channel
T1 sequence (Q12809 whole entry): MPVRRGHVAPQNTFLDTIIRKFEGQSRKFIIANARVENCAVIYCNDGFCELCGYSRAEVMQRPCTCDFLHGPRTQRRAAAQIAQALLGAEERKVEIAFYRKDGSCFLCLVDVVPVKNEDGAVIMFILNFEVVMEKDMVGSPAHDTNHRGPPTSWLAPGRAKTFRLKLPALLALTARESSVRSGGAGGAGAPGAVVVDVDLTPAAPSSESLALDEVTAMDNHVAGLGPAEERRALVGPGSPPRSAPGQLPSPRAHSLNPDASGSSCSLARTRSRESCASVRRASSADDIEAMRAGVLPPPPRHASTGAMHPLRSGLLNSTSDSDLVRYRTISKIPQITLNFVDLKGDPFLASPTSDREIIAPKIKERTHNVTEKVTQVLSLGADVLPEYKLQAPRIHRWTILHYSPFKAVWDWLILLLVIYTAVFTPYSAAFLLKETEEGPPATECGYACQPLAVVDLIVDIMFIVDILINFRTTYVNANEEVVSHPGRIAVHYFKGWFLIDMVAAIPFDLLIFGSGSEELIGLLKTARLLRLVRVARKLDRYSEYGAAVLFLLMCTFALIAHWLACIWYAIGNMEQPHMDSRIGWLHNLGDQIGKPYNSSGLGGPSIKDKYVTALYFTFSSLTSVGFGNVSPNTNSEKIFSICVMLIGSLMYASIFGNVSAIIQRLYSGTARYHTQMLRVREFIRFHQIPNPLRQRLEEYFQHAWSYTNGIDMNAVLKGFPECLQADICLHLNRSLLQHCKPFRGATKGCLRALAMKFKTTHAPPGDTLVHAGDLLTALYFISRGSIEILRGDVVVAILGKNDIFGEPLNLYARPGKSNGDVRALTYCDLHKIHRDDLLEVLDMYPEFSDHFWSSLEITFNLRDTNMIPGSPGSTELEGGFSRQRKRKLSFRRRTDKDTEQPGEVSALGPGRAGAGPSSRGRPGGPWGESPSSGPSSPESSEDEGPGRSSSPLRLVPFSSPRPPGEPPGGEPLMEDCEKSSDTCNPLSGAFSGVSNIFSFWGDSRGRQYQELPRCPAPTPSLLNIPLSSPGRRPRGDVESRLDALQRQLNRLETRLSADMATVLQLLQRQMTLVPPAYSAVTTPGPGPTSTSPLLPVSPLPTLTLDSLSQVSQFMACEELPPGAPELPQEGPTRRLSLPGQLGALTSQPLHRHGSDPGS

[10] = target: T1, Voltage-gated inwardly rectifying potassium channel KCNH2; test: Inhibition of human ERG channel by patch clamp assay

SMILES	IC50 [1]	further results
Cc1ccc(CC(=O)NCCCC[N+](C)(C)CCNC(=O)c2nc(Cl)c(N)nc2N)cc1	750 nM	–
C[N+](C)(CCCCNC(=O)c1ccc(Cl)cc1)CCNC(=O)c1nc(Cl)c(N)nc1N	510 nM	–
N=C(N)NC(=O)c1nc(Cl)c(N)nc1N [AMILORIDE]	220 nM	IC50 [2]: 540 nM; ED50 (Cavia porcellus): 0.016 mg/kg
C[N+](C)(CCCCNC(=O)Cc1ccccc1)CCNC(=O)c1nc(Cl)c(N)nc1N	950 nM	–
Cc1ccc(CCC(=O)NCCCC[N+](C)(C)CCNC(=O)c2nc(Cl)c(N)nc2N)cc1	590 nM	–
C[N+](C)(CCCCNC(=O)CCc1ccc(Cl)cc1)CCNC(=O)c1nc(Cl)c(N)nc1N	160 nM	–
CN(C)CCCCNC(=O)c1nc(Cl)c(N)nc1N	–	inhibition (HBE): < 60%
N/C(=N\C(=O)c1nc(Cl)c(N)nc1N)NCc1ccccc1 [BENZAMIL]	20 nM	–
C[N+](C)(CCCCNS(=O)(=O)c1ccc(Cl)cc1)CCNC(=O)c1nc(Cl)c(N)nc1N	250 nM	–
C[N+](C)(CCCCNC(=O)Cc1ccc(OCc2ccccc2)cc1)CCNC(=O)c1nc(Cl)c(N)nc1N.[Br-]	60 nM	Papp A→B [7]: 3.33 ×10⁻⁶ cm/s; Papp B→A [8]: 2.55 ×10⁻⁶ cm/s; IC50 [9]: 330 nM; IC50 [10]: 10800 nM
C[N+](C)(CCCCCNS(=O)(=O)c1ccc(Cl)cc1)CCNC(=O)c1nc(Cl)c(N)nc1N	960 nM	–
C[N+](C)(CCCCNC(=O)Cc1ccc(Cl)cc1)CCNC(=O)c1nc(Cl)c(N)nc1N	720 nM	–
C[N+](C)(CCNC(=O)c1nc(Cl)c(N)nc1N)CCNS(=O)(=O)c1ccc(Cl)cc1	1120 nM	–

Further lines, with some results ahead:

IC50 [1]	SMILES	further results
880 nM	Cc1ccc(C(=O)NCCCC[N+](C)(C)CCNC(=O)c2nc(Cl)c(N)nc2N)cc1	–
> 30000 nM	CN(C)CCN(C)C(=O)c1nc(Cl)c(N)nc1N	–
4780 nM	CN(C)CCNC(=O)c1nc(Cl)c(N)nc1N	–
13 nM	COc1ccc(CCC[N+](C)(CCCc2ccc(OC)cc2)CCNC(=O)c2nc(Cl)c(N)nc2N)cc1.[Br-]	solubility thermodynamic at 24 h [3]: 600 µg/mL; solubility thermodynamic at 24 h [4]: 500 µg/mL; solubility thermodynamic at 24 h [5]: 900 µg/mL; solubility thermodynamic at 24 h [6]: 1000 µg/mL; Ratio IC50 (Homo sapiens): 100
3970 nM	NCCNC(=O)c1nc(Cl)c(N)nc1N	–
17400 nM	CN(C)CCCNC(=O)c1nc(Cl)c(N)nc1N	–
290 nM	C[N+](C)(CCCNS(=O)(=O)c1ccc(Cl)cc1)CCNC(=O)c1nc(Cl)c(N)nc1N	–
750 nM	C[N+](C)(CCCCCNC(=O)c1ccc(Cl)cc1)CCNC(=O)c1nc(Cl)c(N)nc1N	–
1230 nM	C[N+](C)(CCCCNC(=O)c1ccccc1)CCNC(=O)c1nc(Cl)c(N)nc1N	–
270 nM	COc1ccc(CCC[N+](C)(C)CCNC(=O)c2nc(Cl)c(N)nc2N)cc1.[Br-]	solubility thermodynamic at 24 h [3]: 4800 µg/mL; solubility thermodynamic at 24 h [4]: 4900 µg/mL; solubility thermodynamic at 24 h [5]: 5000 µg/mL; solubility thermodynamic at 24 h [6]: 4700 µg/mL; IC50 [2]: 180 nM; ED50 (Cavia porcellus): 0.044 mg/kg; Papp A→B [7]: 0.93 ×10⁻⁶ cm/s; Papp B→A [8]: 1.67 ×10⁻⁶ cm/s
5810 nM	C[N+](C)(C)CCNC(=O)c1nc(Cl)c(N)nc1N	–
740 nM	C[N+](C)(CCCNC(=O)c1ccc(Cl)cc1)CCNC(=O)c1nc(Cl)c(N)nc1N	–
37 nM	COc1ccc(CCC[N+](CCCc2ccc(OC)cc2)(CCCc2ccc(OC)cc2)CCNC(=O)c2nc(Cl)c(N)nc2N)cc1	–
80 nM	C[N+](C)(CCCCNC(=O)CCc1ccc(OCc2ccccc2)cc1)CCNC(=O)c1nc(Cl)c(N)nc1N	–
1660 nM	C[N+](C)(CCNC(=O)c1ccc(Cl)cc1)CCNC(=O)c1nc(Cl)c(N)nc1N	–
4570 nM	CNCCNC(=O)c1nc(Cl)c(N)nc1N	–
910 nM	C[N+](C)(CCCCNC(=O)CCc1ccccc1)CCNC(=O)c1nc(Cl)c(N)nc1N	–
